Most compounds without a hit are left out; they make up all but 2.5% or so of the library.
dFosB activator – mouse delta FosB homodimer activation; P13346; purified delta FosB, TAMRA-CDK5 oligo fluorescence polarization; percent of positive-control signal above neutral wells; activation, % at 25 µM; hit rate 0.99% among 340,000;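 active = mean activation above about 17%, with every replicate also reaching it, limit read from the data, passing the limit was not always enough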
NSD2 HMT inh – inhibitors of human histone methyltransferase NSD2; NSD2 peptide methylation, AlphaScreen, 120 min; inhibition, % at 12.5 µM; hit rate 0.54% among 310,000; AID 743445
Target sequence (O96028 whole entry, looked up): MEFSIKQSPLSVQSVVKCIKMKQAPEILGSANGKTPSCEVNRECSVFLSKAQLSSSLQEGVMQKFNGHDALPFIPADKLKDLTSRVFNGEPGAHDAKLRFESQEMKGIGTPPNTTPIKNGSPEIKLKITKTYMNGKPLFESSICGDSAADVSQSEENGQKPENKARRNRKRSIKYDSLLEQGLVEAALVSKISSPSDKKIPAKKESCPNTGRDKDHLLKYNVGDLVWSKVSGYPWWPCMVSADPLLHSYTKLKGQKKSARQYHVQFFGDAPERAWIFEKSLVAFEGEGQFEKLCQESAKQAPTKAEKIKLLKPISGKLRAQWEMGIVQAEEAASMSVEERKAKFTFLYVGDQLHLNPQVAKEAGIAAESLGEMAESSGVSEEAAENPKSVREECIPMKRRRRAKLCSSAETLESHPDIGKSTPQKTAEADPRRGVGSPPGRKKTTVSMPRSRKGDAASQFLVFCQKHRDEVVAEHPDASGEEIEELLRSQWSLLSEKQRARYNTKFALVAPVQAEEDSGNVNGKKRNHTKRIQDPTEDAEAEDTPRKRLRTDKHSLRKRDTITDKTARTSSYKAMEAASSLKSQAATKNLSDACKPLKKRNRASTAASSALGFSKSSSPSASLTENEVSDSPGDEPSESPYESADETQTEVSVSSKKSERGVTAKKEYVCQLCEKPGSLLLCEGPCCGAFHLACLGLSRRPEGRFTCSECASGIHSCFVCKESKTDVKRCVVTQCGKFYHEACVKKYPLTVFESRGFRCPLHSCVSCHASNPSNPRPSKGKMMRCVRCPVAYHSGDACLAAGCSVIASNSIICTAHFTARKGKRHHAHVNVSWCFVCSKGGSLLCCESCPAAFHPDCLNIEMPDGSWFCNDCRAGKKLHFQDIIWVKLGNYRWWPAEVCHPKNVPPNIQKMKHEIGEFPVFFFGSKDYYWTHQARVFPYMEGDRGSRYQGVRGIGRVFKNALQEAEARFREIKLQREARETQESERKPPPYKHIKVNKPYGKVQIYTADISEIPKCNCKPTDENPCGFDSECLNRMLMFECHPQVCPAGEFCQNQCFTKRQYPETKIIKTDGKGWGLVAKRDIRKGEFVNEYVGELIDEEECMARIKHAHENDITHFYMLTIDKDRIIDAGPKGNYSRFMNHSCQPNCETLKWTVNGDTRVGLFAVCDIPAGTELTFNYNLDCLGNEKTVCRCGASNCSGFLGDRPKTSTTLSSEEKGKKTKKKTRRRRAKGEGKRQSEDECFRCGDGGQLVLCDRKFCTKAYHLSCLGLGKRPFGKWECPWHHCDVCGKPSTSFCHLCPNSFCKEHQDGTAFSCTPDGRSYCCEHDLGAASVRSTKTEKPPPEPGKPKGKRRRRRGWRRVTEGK
SR-BI DiI inh – blocks mouse SR-BI lipid uptake from DiI-HDL; Q61009; ldlA[mSR-BI] CHO cells, DiI-HDL uptake fluorescence, 3 h; inhibition, % at 12.5 µM; hit rate 0.96% among 320,000; AID 488896;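 active = mean replicate inhibition of at least 70% and a set share of replicates each scoring 70 or more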
CDK5 inh – inhibitors of human CDK5/p35 kinase; Q00535+Q15078; Recombinant CDK5/p35, ADP-Glo luminescence, 60 min; inhibition, % at 10 µM; hit rate 0.01% among 330,000;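 active = highest replicate inhibition of at least 50% and at least 75% of replicates reaching 50%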
SR-BI DiI-HDL act – enhances SR-BI lipid uptake from DiI-HDL; CHO ldlA[mSR-BI] cells, DiI-HDL uptake fluorescence, 3 h; 100 = double the neutral-control signal; activation, % at 12.5 µM; hit rate 0.096% among 320,000; AID 504775;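 active = mean replicate activation of at least 60% and every replicate at or above 60%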
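System: LDL receptor-deficient CHO ldlA cells overexpressing murine SR-BI | Timing: 3 h uptake period with compound, 37 °C | Medium: HEPES-buffered (25 mM, pH 7.4) F12 plus 0.5% BSA | Dosing: Single-point compound dose | Signal: Bottom-read fluorescence, 550/595 nm | Read-out: Retained DiI signal reflecting DiI-HDL uptake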
Dyrk1A ADPGlo – blocks rat Dyrk1A kinase activity; ADP-Glo luminescence, NFATc1 peptide; inhibition, % at 12.5 µM; hit rate 0.43% among 310,000
Numbers stand for hits. Cut-off read from the data, not from the text of the source, unless noted: active = inhibition above about 50%; inactive = the rest.

Results for COc1ccccc1C(=O)N1CCN(CCNC(=O)C(=O)Nc2ccc(Br)c(C)c2)CC1 ?
dFosB activator: inactive; NSD2 HMT inh: inactive; SR-BI DiI inh: inactive; CDK5 inh: inactive; SR-BI DiI-HDL act: inactive; Dyrk1A ADPGlo: inactive

What do the screens show for `O=C(N/N=C/c1ccc(O)cc1)c1cc(-c2ccccc2)nc2ccccc12`?
dFosB activator: 29; NSD2 HMT inh: inactive; SR-BI DiI inh: inactive; CDK5 inh: inactive; SR-BI DiI-HDL act: inactive; Dyrk1A ADPGlo: inactive

How did COc1cccc(-c2nc(CS(=O)(=O)CC(=O)N3CCN(C4CCCCC4)CC3)c(C)o2)c1 do in these assays?
dFosB activator: inactive; SR-BI DiI inh: 75; CDK5 inh: inactive; SR-BI DiI-HDL act: inactive; Dyrk1A ADPGlo: inactive

What do the screens show for `NS(=O)(=O)c1ccc(CCNC(=O)c2cc(-c3ccccc3)nc3ccccc23)cc1`?
dFosB activator: inactive; NSD2 HMT inh: inactive; SR-BI DiI inh: 79.5; CDK5 inh: inactive; SR-BI DiI-HDL act: inactive; Dyrk1A ADPGlo: inactive

How did COc1ccc(NC(=O)CCn2c(=O)c3cccn3c3ccccc32)c(OC)c1 do in these assays?
dFosB activator: inactive; NSD2 HMT inh: inactive; SR-BI DiI inh: 75; SR-BI DiI-HDL act: inactive

What do the screens show for `Fc1ccccc1-c1n[nH]c(=S)n1N=Cc1ccc(-c2ccccc2)cc1`?
NSD2 HMT inh: inactive

How did Cc1ccc2nc3sc(C(=O)N4CCN(C)CC4)cc3cc2c1 do in these assays?
NSD2 HMT inh: inactive

How did C/C(=N/NC(=O)c1sc(NS(=O)(=O)c2ccccc2)nc1C)c1sc(N)nc1C do in these assays?
dFosB activator: inactive; NSD2 HMT inh: inactive; SR-BI DiI inh: inactive; CDK5 inh: inactive; SR-BI DiI-HDL act: inactive

How did Cc1ccc(S(=O)(=O)N2CCC(N3CCC(C)CC3)CC2)cc1 do in these assays?
dFosB activator: inactive; NSD2 HMT inh: inactive; SR-BI DiI inh: inactive; CDK5 inh: inactive; SR-BI DiI-HDL act: inactive; Dyrk1A ADPGlo: inactive

How did COc1cc(/C=C(/C#N)c2ccccc2)ccc1Oc1ccc([N+](=O)[O-])cn1 do in these assays?
dFosB activator: inactive; NSD2 HMT inh: inactive; SR-BI DiI inh: inactive; CDK5 inh: inactive; SR-BI DiI-HDL act: inactive; Dyrk1A ADPGlo: inactive

What do the screens show for `N#Cc1nc(-c2ccc(OCc3ccccc3)cc2)oc1NCCN1CCOCC1`?
NSD2 HMT inh: inactive

Results for Cc1cc(NC(=O)c2sc(Nc3ccc(F)c(Cl)c3)nc2N)no1 ?
dFosB activator: inactive; NSD2 HMT inh: inactive; SR-BI DiI inh: 87; CDK5 inh: inactive; SR-BI DiI-HDL act: inactive

How did O=[N+]([O-])c1cccc(-c2cc(-c3cc(Br)ccc3O)[nH]n2)c1 do in these assays?
dFosB activator: inactive; NSD2 HMT inh: inactive; SR-BI DiI inh: 86; CDK5 inh: inactive; SR-BI DiI-HDL act: inactive; Dyrk1A ADPGlo: inactive

How did CC(CCc1ccccc1)NC(=O)C1CCCN(C(=O)c2cc3sccc3n2C)C1 (centres undefined) do in these assays?
dFosB activator: inactive; NSD2 HMT inh: inactive; SR-BI DiI inh: 79.6; CDK5 inh: inactive; SR-BI DiI-HDL act: inactive; Dyrk1A ADPGlo: inactive

How did O=C1c2cccn2CC2Cc3ccccc3N12 (centres undefined) do in these assays?
NSD2 HMT inh: inactive

Results for Cc1ccc(NC(=O)c2nc[nH]c2C(=O)NCCN(CCNC(=O)c2[nH]cnc2C(=O)Nc2ccc(C)cc2)CCNC(=O)c2[nH]cnc2C(=O)Nc2ccc(C)cc2)cc1 ?
dFosB activator: 48; SR-BI DiI inh: inactive; CDK5 inh: inactive; SR-BI DiI-HDL act: inactive; Dyrk1A ADPGlo: inactive

How did CCn1c(=O)c2cc(C(=O)N3CCN(C)CC3)sc2c2ccccc21 do in these assays?
dFosB activator: inactive; SR-BI DiI inh: inactive; CDK5 inh: inactive; SR-BI DiI-HDL act: inactive; Dyrk1A ADPGlo: inactive

Results for Cc1cc(=O)oc2cc(OCc3cc4c(cc3Cl)OCO4)ccc12 ?
dFosB activator: inactive; NSD2 HMT inh: inactive; SR-BI DiI inh: 83; CDK5 inh: inactive; SR-BI DiI-HDL act: inactive; Dyrk1A ADPGlo: inactive

What do the screens show for `COc1ccc(N(C)C(=O)Nc2ccc3nsnc3c2)cc1`?
dFosB activator: inactive; NSD2 HMT inh: inactive; SR-BI DiI inh: inactive; CDK5 inh: inactive; SR-BI DiI-HDL act: inactive; Dyrk1A ADPGlo: inactive

How did CCC(=O)N1CCN(c2ccc(Cl)cc2NC(=O)c2ccc(N3CCCC3)c([N+](=O)[O-])c2)CC1 do in these assays?
dFosB activator: inactive; NSD2 HMT inh: inactive; SR-BI DiI inh: 76; CDK5 inh: inactive; SR-BI DiI-HDL act: inactive; Dyrk1A ADPGlo: inactive

How did CCC(=O)Nc1cccc(C2=NN(c3ccccc3)C(c3ccc(OC)cc3)C2)c1 (centres undefined) do in these assays?
dFosB activator: inactive; NSD2 HMT inh: inactive; SR-BI DiI inh: 70.3; CDK5 inh: inactive; SR-BI DiI-HDL act: inactive; Dyrk1A ADPGlo: inactive

What do the screens show for `Cc1c(CN2CCC(CO)(CCOc3ccccc3)CC2)[nH]c2c(Cl)cccc12`?
dFosB activator: 21; NSD2 HMT inh: inactive; CDK5 inh: inactive; Dyrk1A ADPGlo: inactive

How did N#Cc1sc2nc(-c3cccs3)cc(-c3ccccc3)c2c1N do in these assays?
dFosB activator: inactive; NSD2 HMT inh: inactive; SR-BI DiI inh: 84; CDK5 inh: inactive; SR-BI DiI-HDL act: inactive; Dyrk1A ADPGlo: inactive

What do the screens show for `C=CCCC(=O)NC1CCCc2c1cnn2-c1ccccc1F` (centres undefined)?
dFosB activator: inactive; NSD2 HMT inh: inactive; SR-BI DiI inh: inactive; CDK5 inh: inactive; SR-BI DiI-HDL act: inactive; Dyrk1A ADPGlo: inactive

What do the screens show for `CC(C)(C)c1ccc(CS(=O)(=O)CC(O)CN2CCCC2=O)cc1` (centres undefined)?
dFosB activator: inactive; NSD2 HMT inh: inactive; SR-BI DiI inh: inactive; CDK5 inh: inactive; SR-BI DiI-HDL act: inactive; Dyrk1A ADPGlo: inactive

What do the screens show for `CCOC(=O)c1sc2nc(C)nc(SCC(=O)N(CC)C3CCS(=O)(=O)C3)c2c1C` (centres undefined)?
dFosB activator: inactive; NSD2 HMT inh: inactive; SR-BI DiI inh: inactive; CDK5 inh: inactive; SR-BI DiI-HDL act: inactive; Dyrk1A ADPGlo: inactive

Results for O=C(Nc1ccccc1N1CCN(C(=O)c2ccccc2)CC1)c1ccc(Cl)cc1 ?
dFosB activator: inactive; SR-BI DiI inh: inactive; CDK5 inh: inactive; SR-BI DiI-HDL act: inactive; Dyrk1A ADPGlo: inactive

How did COc1ccc(N2CCN(C(=O)C3CCN(S(=O)(=O)c4cccs4)CC3)CC2)cc1 do in these assays?
dFosB activator: inactive; NSD2 HMT inh: inactive; SR-BI DiI inh: inactive; CDK5 inh: inactive; SR-BI DiI-HDL act: inactive; Dyrk1A ADPGlo: inactive

How did COc1ccc(C(=O)Nc2ccc(N3CCOCC3)cc2)cc1S(=O)(=O)NC1CCCC1 do in these assays?
dFosB activator: inactive; NSD2 HMT inh: inactive; SR-BI DiI inh: 76; CDK5 inh: inactive; SR-BI DiI-HDL act: inactive

What do the screens show for `Cc1ccc(-c2nnc3n2N=C(c2ccc(-c4ccccc4)cc2)CS3)cc1`?
NSD2 HMT inh: inactive

What do the screens show for `COc1ccc(NC(=O)c2ccc(Cl)nc2)cc1S(=O)(=O)N1CCCCC1`?
dFosB activator: inactive; NSD2 HMT inh: inactive; SR-BI DiI inh: 75; CDK5 inh: inactive; SR-BI DiI-HDL act: inactive; Dyrk1A ADPGlo: inactive

Results for CCCc1c(C(=O)N/N=C/c2ccc3c(c2)OCO3)nnn1-c1nonc1N ?
NSD2 HMT inh: inactive

How did Cc1ccc2c(c1)N(C(=O)CCC(=O)NCc1cccc(Cl)c1)CC(C)O2 (centres undefined) do in these assays?
dFosB activator: inactive; SR-BI DiI inh: inactive; CDK5 inh: inactive; SR-BI DiI-HDL act: inactive; Dyrk1A ADPGlo: inactive

How did CC(C)(C)OC(=O)N1CCC(C(=O)Nc2cccc(C(=O)NCCCCc3ccccc3)c2)CC1 do in these assays?
dFosB activator: inactive; SR-BI DiI inh: inactive; CDK5 inh: inactive; SR-BI DiI-HDL act: inactive

Assay outcomes: PubChem BioAssay, Broad Institute
